Sampled rows, rich in hits. Any-hit rate of the full collection: about 1.7%.
SUMO1-SIM PPI: alters human SUMO1 binding to SIM partners. hit rate 0.33% among 360,000. AID 602429. P63165. SUMO1 binding to a labelled peptide, TR-FRET, 1 h. inhibition, % at 20 µM; in the data active = inhibition above about 37%
Target sequence (P63165 whole entry, looked up): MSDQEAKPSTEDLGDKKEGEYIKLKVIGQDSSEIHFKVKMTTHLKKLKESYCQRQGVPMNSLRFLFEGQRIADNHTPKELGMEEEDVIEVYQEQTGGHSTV
LMPTP inh: LMPTP (human) inhibition | P24666 | hit rate 0.22% among 360,000 | inhibition, % at 20 µM | AID 651560 | recombinant LMPTP-A, OMFP fluorogenic substrate, fluorescence intensity;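 active = compounds that cut the enzyme signal by at least half of the control window in the single-dose screen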;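 note: plate controls were DMSO wells with enzyme plus substrate for no effect and substrate without enzyme for full effect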
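Assay system: LMPTP-A, protein tyrosine phosphatase of low molecular weight / Medium: pH 6.0 Bis-Tris buffer with DTT and Triton X-100 / Schedule: 50 min enzyme reaction at room temperature, protected from light / Measured by: endpoint fluorescence intensity from OMFP dephosphorylation / Read-out basis: % inhibition relative to no-enzyme and uninhibited control wells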
STEP block: blocks human striatal-enriched tyrosine phosphatase; recombinant STEP, OMFP fluorogenic substrate, fluorescence; inhibition, % at 20 µM; P54829; hit rate 0.25% among 360,000;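 active = inhibition at 20 µM, scaled per plate between control wells, above about 37%, limit read from the data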;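 note: 0% = DMSO with enzyme and substrate and 100% = substrate only without enzyme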
Target sequence (P54829 whole entry, looked up): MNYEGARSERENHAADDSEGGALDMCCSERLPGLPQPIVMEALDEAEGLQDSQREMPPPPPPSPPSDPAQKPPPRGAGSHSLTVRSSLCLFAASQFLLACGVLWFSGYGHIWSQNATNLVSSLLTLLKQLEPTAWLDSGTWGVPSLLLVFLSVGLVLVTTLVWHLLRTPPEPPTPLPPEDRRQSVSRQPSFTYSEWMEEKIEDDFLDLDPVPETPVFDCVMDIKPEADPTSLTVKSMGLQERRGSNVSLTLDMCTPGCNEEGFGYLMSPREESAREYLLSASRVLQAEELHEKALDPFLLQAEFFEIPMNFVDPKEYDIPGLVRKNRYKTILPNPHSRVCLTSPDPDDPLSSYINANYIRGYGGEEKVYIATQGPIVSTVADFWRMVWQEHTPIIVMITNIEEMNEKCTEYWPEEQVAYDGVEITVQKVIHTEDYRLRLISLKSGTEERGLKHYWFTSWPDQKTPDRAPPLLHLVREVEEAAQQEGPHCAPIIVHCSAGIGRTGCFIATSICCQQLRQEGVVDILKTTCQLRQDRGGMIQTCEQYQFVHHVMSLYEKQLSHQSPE
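Material: STEP (striatal-enriched tyrosine phosphatase) enzyme, cell-free | Medium: 50 mM Bis-Tris pH 6.0 with 2.5 mM DTT and 0.005% Tween 20 | Read-out: Percent inhibition scaled to no-enzyme and uninhibited-enzyme controls, plate-pattern corrected | Signal: Fluorescence read at 480 nm ex / 540 nm em | Times: 20 min reaction, room temperature, in the dark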
Scp-1 inhibitor: blocks human Scp-1 phosphatase activity. AID 493091. Recombinant Scp1, phosphopeptide, malachite green phosphate absorbance. Q9GZU7. inhibition, % at 20 µM. hit rate 0.88% among 340,000;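 active = inhibition above about 50% at 20 µM, limit read from the data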;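 note: plate controls were DMSO wells with enzyme for no effect and wells lacking enzyme for full effect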
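Assay system: SCP-1 catalytic fragment, aa 76-261 | Buffer or medium: Tris acetate buffer pH 5.5 with MgCl2 and Tween-20 | Compound: One concentration, 20 µM, with 1.0% DMSO | Also added: Phospho 17-mer peptide substrate | Signal: Absorbance at 630 nm | Incubation: 45 min enzyme reaction at room temperature | Measure: % inhibition of SCP-1 phosphate liberation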
Pemphigus Ab inh: blocks pemphigus antibody binding to human desmoglein-3 | P32926 | DSG3-coupled beads, scFv-anti-DSG3-GFP binding, flow cytometry; active compounds read low | binding (percent of control), % at 10 µM | hit rate 0.48% among 310,000 | AID 588358;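 active = binding more than 3 SD below its plate's average and above zero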;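 note: hits lower antibody fragment binding to DSG3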
Active calls of the source: *; i = inactive; . = not tested or not shown.

SMILES	SUMO1-SIM PPI	LMPTP inh	STEP block	Scp-1 inhibitor	Pemphigus Ab inh
O=c1c2ccc(F)cc2sn1-c1ccccc1	4.9	-1.5	0.7	.	50.1*
C[n+]1ccccc1COc1ccc(C(C)(C)C)cc1	0.4	0.6	-0.8	-1.9	94.6
O=C(O)CCCN1C(=O)/C(=C/C=C/c2ccco2)SC1=S	103.2*	35.0	54.3*	96.7*	92.2
CC(C)(C)NS(=O)(=O)c1ccc(CCC(=O)Nc2ccc3c(c2)OCO3)cc1	-1.0	0.1	0.5	-3.7	-0.5*
N#Cc1c(N)c(C#N)c(-c2ccc3c(c2)OCO3)c2c1CCCC2	43.6*	3.6	-0.4	-14.2	107.7
FC(F)(F)c1cccc(Oc2cc(C(F)(F)F)nc(-c3ccccn3)n2)c1	54.4*	1.4	1.6	-9.7	.
O=C1NC(=S)S/C1=C/c1ccc(N2CCOCC2)o1	-15.0	5.1	-7.0	15.5	118.8
CC[n+]1c(/C=C(\C)Nc2ccccc2)sc2ccccc21	-1.5	0.6	0.7	78.8*	127.0
COc1ccc(NC(=O)Nc2cc3oc4ccccc4c3cc2OC)cc1	58.6*	1.2	-4.9	-7.6	89.2
O=C(O)C(Cc1ccccc1)N1C(=O)/C(=C/C=C/c2ccco2)SC1=S (stereo not given)	114.5*	63.8*	83.3*	83.7*	88.0
O=S(=O)(NC1CCCC1)c1ccc(F)cc1F	6.7	0.8	0.8	.	99.5
COc1ccc(NC(=O)c2ccc(-c3ccc(OC)cc3)s2)cc1	0.2	3.7	-4.2	6.2	55.0*
O=C(CSc1nccc(-c2ccc(Br)cc2)n1)NCCc1ccccc1	-3.2	0.6	-0.5	-3.0	69.0*
O=C(OCC(=O)C12CC3CC(CC(C3)C1)C2)c1ccccc1O	2.0	0.9	-1.1	-2.2	69.9*
O=C(Cc1c(F)cccc1Cl)Nc1ccccc1-c1ccccc1	10.8	-1.6	-1.5	-0.6	47.4*
CCCCn1nnnc1C(c1cc2ccccc2o1)N1CCN(c2cc(C)nc3ccccc23)CC1 (stereo not given)	2.2	78.0*	.	.	.
CCO[C@@H]1OC(C(=O)Nc2ccccc2)=C[C@H](c2csc3ccccc23)[C@H]1CCCO	1.5	1.6	-2.1	-10.3	102.9
COc1cc(C(=O)Nc2cc(-c3cn4cccnc4n3)ccc2C)cc(OC)c1OC	-7.3	0.3	9.3	-2.9	91.3
Cc1c(N2C(=O)c3ccc4c5c(ccc(c35)C2=O)CC4)c(=O)n(-c2ccccc2)n1C	-5.0	52.5*	7.4	64.8*	95.4
CC1(C)Cc2c(C#N)c(N3CCN(C(=O)c4ccco4)CC3)nc(-c3ccco3)c2CS1	3.6	-0.3	-7.8	55.8*	113.7
O=C(N/N=C/C(Cl)=C\c1ccccc1)c1ccco1	-22.4	-1.0	1.9	-3.6	88.5*
O=C(CN(c1cccc([N+](=O)[O-])c1)S(=O)(=O)c1ccccc1)N1CCCCC1	-13.9	0.1	-2.4	0.1	103.3
C[C@H](CO)N1C[C@H](C)[C@@H](CN(C)Cc2ccncc2)Oc2c(NS(=O)(=O)c3ccc(Cl)cc3)cccc2C1=O	2.7	-1.8	-3.5	18.3	99.8
Cc1cc(C)c(C)c(S(=O)(=O)N2CCN(CC(=O)Nc3ccc([N+](=O)[O-])cc3)CC2)c1C	1.1	-3.5	-2.9	0.0	60.5*
CN(Cc1nccn1C)C(=O)CC1C(=O)NCCN1Cc1ccccc1C(F)(F)F (stereo not given)	4.0	-1.3	-1.4	-1.5	107.5
SMILES	SUMO1-SIM PPI	LMPTP inh	STEP block	Scp-1 inhibitor	Pemphigus Ab inh
Cc1ccc2[nH]c(=O)c(CN(CCCN3CCOCC3)C(=O)NC3CCCCC3)cc2c1	2.2	-0.5	1.7	-4.7	93.5*
N#Cc1c(N)c(C#N)c(-c2ccc(O)cc2)c2c1CCCC2	5.5	0.7	-5.1	-15.0	.
COc1ccc(C2=Cc3ccccc3C(CC(=O)C3CC3)N2c2ccc(C#CCCO)cc2)cc1 (stereo not given)	2.3	4.0	.	.	.
CCOc1cc(NC(=S)NCc2ccco2)c(OCC)cc1NC(=O)C1CC1	-2.5	-1.2	2.4	-2.4	120.7
CN(C)S(=O)(=O)c1ccc(S(=O)(=O)NCc2cccs2)cc1	-3.1	0.1	0.8	-9.8	109.7
C#CCOCCOCCOCCNc1nc(N2CCN(C(=O)CCCCCCCCCCNC(=O)[C@H](CCCCN)n3cc(CCO)nn3)CC2)nc(N2CCN(C(=O)CCCCCCCCCCNC(=O)[C@H](CCCN=C(N)N)n3cc(C[C@@H](C)CC)nn3)CC2)n1	90.1*	6.6	5.8	29.5	120.2
Cc1nc2ccc(NC(=O)CCS(=O)(=O)c3ccc(Cl)cc3)cc2s1	-1.0	0.2	-0.8	13.0	-173.6*
OCCOCCN1CCN(C2=Nc3ccccc3Sc3ccccc32)CC1	1.7	2.3	-2.7	-6.3	113.8
CN(C(=O)C(C)(C)C)C1c2c(ccc3ccccc23)OCC1CO (stereo not given)	1.4	0.9	-0.8	-12.3	82.8
CSCCC(C(=O)Nc1c(C)cccc1C)n1c(COc2ccc(C)cc2)nc2ccccc21 (stereo not given)	-0.9	5.3	.	.	.
Cc1c(C(=O)OCC(C)C)[nH]c2c1C(=O)CC(c1ccco1)C2 (stereo not given)	9.5	69.4*	3.1	7.1	106.9
Cc1c2cc(O)c(=O)cc-2oc2cc(O)c(O)cc12	22.5	80.0*	-54.1	71.4*	i
O=C(Cc1c(F)cccc1Cl)Nc1ccc(S(=O)(=O)NCC2CCCO2)cc1 (stereo not given)	-1.9	-0.5	-0.9	-2.7	114.7
Cc1cc(/C=N/NC(=O)c2ccncc2)c(C)n1-c1ccccc1	-4.0	0.3	-0.7	-2.7	87.2
O=C(NCCCN1CCOCC1)C(=O)N/N=C/c1c2ccccc2cc2ccccc12	-13.8	0.3	0.6	-20.7	100.9
Cc1ccn2c(=O)nc(SCC(=O)c3ccc(Cl)cc3)nc2c1	-0.4	-1.0	0.0	-7.6	97.9
Cc1n[nH]c(=S)n(NC(=O)/C=C/C(=O)Nn2c(=S)[nH]nc(C)c2=O)c1=O	67.0*	1.5	5.6	21.1	36.1*
O=C(O)c1cc(-c2ccc(/C=C3/SC(=S)N(Cc4ccccc4)C3=O)o2)ccc1Cl	36.2	71.3*	-21.7	56.9*	95.8
CN(C)CCCn1c(N)c(S(=O)(=O)c2ccccc2)c2nc3ccccc3nc21	-7.2	0.9	-2.2	0.3	110.0
CC(C)C[C@H](NC(=O)NCCC1=CCCCC1)C(=O)O	-0.3	-2.5	-5.0	-4.1	100.3
COc1cc(C(=O)N2CCc3ccccc32)ccc1OCc1c(C)noc1C	-0.6	-0.3	1.6	-4.0	101.2
N#CC1(NC(=O)COc2cc(F)ccc2[N+](=O)[O-])CCCCC1	-10.1	-0.7	-1.6	-2.7	110.4
O=C(Nc1ccc2nc(-c3ccco3)c(-c3ccco3)nc2c1)N1CCN(c2ccccn2)CC1	45.8*	87.4*	5.4	92.0*	108.0
Nc1nnc(SCCCC(=O)c2ccc(F)cc2)s1	-2.2	-0.5	-1.6	-0.9	100.0
CC1=C(N2CCCCC2)CCC1=O	6.9	-1.8	1.8	-4.9	102.5
O=C(O)CC(C(=O)O)N1C(=O)/C(=C/C=C/c2ccco2)SC1=S (stereo not given)	112.3*	65.6*	89.1*	87.6*	77.0

Source: PubChem BioAssay (several laboratories)
